Data from publication PMC8927994 (iScience, 2022).
Where two headings read alike, the source gives them in different places.

Legend:
SHP1 = SHP1 (Homo sapiens, UniProt P29350); assay: SHP1 enzyme activity assay; type: biochemical; conditions: read-out: IC50 SHP1, DiFMUP substrate
Summary of the method: (§1)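 In-house expressed recombinant enzyme, purified by gel filtration, at the same conditions as the SHP2 assay but without IRS1 activating peptide. Test compound at 0.001–100 μM is preincubated with enzyme for 30–60 min at 25°C. DiFMUP is then added for 30 min at 25°C, and the reaction is quenched with bpV(Phen). Fluorescence is read at ex 340/em 450 nm, and IC50 comes from the dose-response curve.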

PTP1B = target: T1, PTP1B (Homo sapiens, UniProt P18031); assay: PTP1B enzyme activity assay; type: biochemical; conditions: read-out: IC50 PTP1B, DiFMUP substrate
T1 sequence (P18031 1-435): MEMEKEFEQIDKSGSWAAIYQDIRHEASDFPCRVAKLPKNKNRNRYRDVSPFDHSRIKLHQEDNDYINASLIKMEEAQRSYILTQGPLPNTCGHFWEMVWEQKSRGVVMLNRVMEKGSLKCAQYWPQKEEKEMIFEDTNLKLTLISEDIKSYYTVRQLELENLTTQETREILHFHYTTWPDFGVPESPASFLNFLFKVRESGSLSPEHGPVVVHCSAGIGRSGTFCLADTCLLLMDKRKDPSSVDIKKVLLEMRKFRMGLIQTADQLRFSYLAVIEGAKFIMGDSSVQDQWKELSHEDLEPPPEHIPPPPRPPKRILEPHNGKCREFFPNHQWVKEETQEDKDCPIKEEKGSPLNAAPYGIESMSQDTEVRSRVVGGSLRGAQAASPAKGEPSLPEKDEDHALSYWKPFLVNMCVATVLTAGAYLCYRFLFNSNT
Summary of the method: as §1

[1] = system: mouse peritoneal macrophages (PMs); assay: Imiquimod-induced inflammation in peritoneal macrophages; type: cell-based
[2] = system: bone marrow-derived macrophages (BMDMs); assay: Imiquimod-induced inflammation in bone marrow-derived macrophages; type: cell-based, mouse
[3] = system: imiquimod-induced psoriasis model mice; assay: IMQ-induced psoriasis-like mouse model; type: in vivo
SHP2 protein [4] = conditions: esophageal cancer KYSE520 cells; ref Wang et al., 2021; cited from earlier work
SHP2 protein [5] = conditions: acute myeloid leukemia MV4;11 cells; ref Wang et al., 2021; cited from earlier work
[6] = 10 μM pretreated 3 h, 5 μM IMQ 1 h

SHP1, sequence (P29350 whole entry): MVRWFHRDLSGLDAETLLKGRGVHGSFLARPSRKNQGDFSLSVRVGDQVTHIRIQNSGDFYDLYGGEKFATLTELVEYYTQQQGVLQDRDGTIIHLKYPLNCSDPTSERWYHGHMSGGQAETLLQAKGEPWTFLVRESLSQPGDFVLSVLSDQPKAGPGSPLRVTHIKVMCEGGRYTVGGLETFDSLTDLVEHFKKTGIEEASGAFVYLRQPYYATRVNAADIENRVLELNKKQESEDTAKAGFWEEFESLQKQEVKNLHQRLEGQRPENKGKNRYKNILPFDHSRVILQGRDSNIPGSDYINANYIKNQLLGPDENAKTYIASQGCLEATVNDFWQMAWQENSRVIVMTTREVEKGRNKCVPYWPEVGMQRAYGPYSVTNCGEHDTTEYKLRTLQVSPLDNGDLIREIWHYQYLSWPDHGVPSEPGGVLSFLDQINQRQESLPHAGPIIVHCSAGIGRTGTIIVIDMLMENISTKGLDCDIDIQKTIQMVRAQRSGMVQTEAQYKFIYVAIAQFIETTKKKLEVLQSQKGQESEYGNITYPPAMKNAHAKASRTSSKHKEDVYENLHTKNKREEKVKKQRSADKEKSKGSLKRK

IC50 (SHP1) | IC50 (PTP1B) | SMILES | phosphorylation levels of p-IKKα/β and p-p65 (western blot) [1, 6] | gene expression levels of inflammatory factors Il23a, Il22, Il6, Tnfα, Il1b, Ptgs2 (qPCR) ([1]; pretreated 3 h, 5 μM IMQ 6 h) | phosphorylation levels of p-IKKα/β and p-p65 (western blot) [2, 6] | gene expression levels of inflammatory factors Il23a, Il22, Il6, Tnfα, Il1b, Ptgs2 (qPCR) ([2]; pretreated 3 h, 5 μM IMQ 6 h) | infiltration of inflammatory cells (HE staining of skin sections) [3] | proliferation of epidermal cells (HE staining of skin sections) [3] | reduction of SHP2 protein levels (SHP2 protein [4]) | reduction of SHP2 protein levels (SHP2 protein [5])
> 100 µM | > 100 µM | CC1(N)CCN(c2cnc(-c3cccc(Cl)c3Cl)c(N)n2)CC1 [SHP099] | inhibited the phosphorylation levels | significantly alleviated | inhibited the phosphorylation levels | significantly alleviated | significantly reduced | effectively inhibit | – | –
– | – | Cc1ncsc1-c1ccc([C@H](C)NC(=O)[C@@H]2C[C@@H](O)CN2C(=O)[C@@H](NC(=O)CCCCCCCCN2CCN(C(=O)CCC(=O)Nc3cccc(Sc4ncc(N5CCC(C)(N)CC5)nc4N)c3Cl)CC2)C(C)(C)C)cc1 [SHP2-D26] | – | – | – | – | – | – | > 95% | > 95%
